Here are results for 21 molecules from ChEMBL document CHEMBL1127698, “Matrix metalloproteinase inhibitors containing a (carboxyalkyl)amino zinc ligand: modification of the P1 and P2' residues” (J Med Chem, 1994).

The structures appear in SMILES notation. pIC50: −log10 of the molar value.

Series [1] is described as follows: Half-life period for the activity is tested at pH 6.8. Format: ADME. Put shortly:
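Inhibitor at 20 μM in 20 mM sodium phosphate, pH 6.8, held at 30 °C. Aliquots were injected every 3 h over 24 h onto C18 reverse-phase HPLC with a 5–60% acetonitrile gradient containing 0.1% TFA.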

Another series deals with T1, Interstitial collagenase (Homo sapiens, UniProt P03956).
T1 sequence (P03956 whole entry): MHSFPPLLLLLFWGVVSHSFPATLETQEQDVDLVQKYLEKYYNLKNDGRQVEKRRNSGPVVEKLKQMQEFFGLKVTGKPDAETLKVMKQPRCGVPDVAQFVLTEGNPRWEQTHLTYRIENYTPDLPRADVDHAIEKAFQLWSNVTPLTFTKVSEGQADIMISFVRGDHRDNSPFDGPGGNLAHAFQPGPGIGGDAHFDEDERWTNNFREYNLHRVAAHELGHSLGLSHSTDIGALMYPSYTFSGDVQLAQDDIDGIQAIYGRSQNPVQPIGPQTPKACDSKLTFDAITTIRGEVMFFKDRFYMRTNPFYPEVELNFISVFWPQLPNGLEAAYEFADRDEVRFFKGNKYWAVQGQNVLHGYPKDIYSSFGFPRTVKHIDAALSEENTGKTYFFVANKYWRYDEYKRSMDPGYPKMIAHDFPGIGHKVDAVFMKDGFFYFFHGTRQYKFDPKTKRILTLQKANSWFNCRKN
The experiment in a line: Activity against human collagenase (MMP-1).

The target in a further series is Stromelysin-1 (Homo sapiens, UniProt P08254). The experiment in a line: Activity against human stromelysin (MMP-3). A digest of the protocol:
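Fluorogenic stromelysin assay: human enzyme 10 nM in pH 7.6 Tris buffer (200 mM NaCl, 5 mM CaCl2, 20 μM ZnSO4, 0.05% Brij 35). Inhibitors ran from 10 000 to 0.057 nM in 3-fold steps. Ki came from % inhibition vs log[inhibitor], with substrate far below Km.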

Series [2] deals with Matrix metalloproteinase-9 (Homo sapiens, UniProt P14780). The experiment in a line: Activity against human gelatinase (MMP-9). Put shortly:
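Human gelatinase at 1 nM in pH 7.6 Tris buffer (200 mM NaCl, 5 mM CaCl2, 20 μM ZnSO4, 0.05% Brij 35), with inhibitors at 3-fold dilutions from 10 000 to 0.057 nM. Ki came from % inhibition vs log concentration, with substrate far below Km.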

Sequence of Matrix metalloproteinase-9 (P14780 whole entry): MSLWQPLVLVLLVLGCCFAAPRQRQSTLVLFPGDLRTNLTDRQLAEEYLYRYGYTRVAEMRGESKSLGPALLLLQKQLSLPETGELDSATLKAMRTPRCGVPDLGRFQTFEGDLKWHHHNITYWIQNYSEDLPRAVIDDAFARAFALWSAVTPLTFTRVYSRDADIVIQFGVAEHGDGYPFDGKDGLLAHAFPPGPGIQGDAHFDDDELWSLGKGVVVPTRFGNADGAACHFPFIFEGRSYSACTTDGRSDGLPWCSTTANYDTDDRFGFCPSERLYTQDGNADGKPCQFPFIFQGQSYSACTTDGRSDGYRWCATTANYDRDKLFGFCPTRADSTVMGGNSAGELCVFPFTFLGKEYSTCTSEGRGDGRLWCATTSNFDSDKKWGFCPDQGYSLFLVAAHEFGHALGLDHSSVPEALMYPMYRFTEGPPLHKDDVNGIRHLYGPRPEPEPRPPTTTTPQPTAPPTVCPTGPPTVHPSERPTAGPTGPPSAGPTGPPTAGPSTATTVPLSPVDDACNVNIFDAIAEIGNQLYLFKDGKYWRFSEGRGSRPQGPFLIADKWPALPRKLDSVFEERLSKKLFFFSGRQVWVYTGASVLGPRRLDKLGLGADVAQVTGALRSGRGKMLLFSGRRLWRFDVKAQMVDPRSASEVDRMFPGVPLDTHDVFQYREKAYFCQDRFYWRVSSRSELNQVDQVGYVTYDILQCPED
Sequence of Stromelysin-1 (P08254 whole entry): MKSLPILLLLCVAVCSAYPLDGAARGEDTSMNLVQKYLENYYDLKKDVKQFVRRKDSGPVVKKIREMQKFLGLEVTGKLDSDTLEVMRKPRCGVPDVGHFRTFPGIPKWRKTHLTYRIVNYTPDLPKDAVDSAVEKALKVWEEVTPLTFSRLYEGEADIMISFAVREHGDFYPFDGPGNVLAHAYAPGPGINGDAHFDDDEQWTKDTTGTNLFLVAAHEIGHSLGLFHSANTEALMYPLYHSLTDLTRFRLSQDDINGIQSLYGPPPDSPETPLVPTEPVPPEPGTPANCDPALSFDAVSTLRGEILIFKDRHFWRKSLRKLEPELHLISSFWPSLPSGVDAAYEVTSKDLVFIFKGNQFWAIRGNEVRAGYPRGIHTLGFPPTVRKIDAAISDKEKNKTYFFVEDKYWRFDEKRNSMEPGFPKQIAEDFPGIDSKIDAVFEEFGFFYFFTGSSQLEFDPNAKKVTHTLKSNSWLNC

One may read the half-life as how long it takes for the measured level to halve. The low end stands for fast loss, the high end for slow loss. The term pIC50 denotes the IC50 on a negative log10 scale, so that one unit is a factor of ten. A lower pIC50 goes with a large IC50. The molecule `CC(C)C[C@H](NC(=O)[C@H](CC(C)C)N[C@H](CCN1C(=O)c2cc3ccccc3cc2C1=O)C(=O)O)C(=O)NCCN1CCOCC1` had a half-life in series [1] of 37 h. In addition, the pIC50 was 7.36 against Interstitial collagenase, 6.92 at Stromelysin-1 and 7.89 in series [2].
For `CNC(=O)[C@H](Cc1ccccc1)NC(=O)[C@H](CC(C)C)N[C@H](CCn1c(=O)c2cc3c(=O)[nH]c(=O)c3cc2c1=O)C(=O)O`, in that order: 1.7 h, 7.42, 5.66 and 8.32.
The like results for `CNC(=O)[C@H](Cc1ccccc1)NC(=O)[C@H](CC(C)C)N[C@H](CCN1Cc2cc3ccccc3cc2C1=O)C(=O)O` were, in that order, more than 100 h, 6.68, 5.10 and 7.20.
For `CNC(=O)[C@H](Cc1ccccc1)NC(=O)[C@H](CC(C)C)N[C@H](CCN1C(=O)c2ccccc2C1=O)C(=O)O`, in that order: 10 h, 7.09, 5.22 and 7.23.
In turn, `CNC(=O)[C@H](Cc1ccccc1)NC(=O)[C@H](CC(C)C)N[C@H](CCN1C(=O)c2cc3ccccc3nc2C1=O)C(=O)O` showed a half-life in series [1] of 1.7 h. Also, the pIC50 is 7.66 at Interstitial collagenase, 6.29 against Stromelysin-1 and 8.12 in series [2].
For `CNC(=O)[C@H](Cc1ccccc1)NC(=O)[C@H](CC(C)C)N[C@H](CCN1C(=O)c2ccc(-c3ccccc3)cc2C1=O)C(=O)O`, in that order: 7.8 h, 7.72, 6.67 and 8.35.
The like results for `CNC(=O)[C@H](Cc1ccccc1)NC(=O)[C@H](CC(C)C)N[C@H](CCN1C(=O)c2cc3cccc(OC)c3cc2C1=O)C(=O)O` were, in that order, 7.2 h, 7.44, 5.85 and 7.82.
As to `CNC(=O)[C@H](Cc1ccccc1)NC(=O)[C@H](CC(C)C)N[C@H](CCN1C(=O)c2cc3ccccc3cc2C1=O)C(=O)O`, the half-life in series [1] is 29 h. In addition, the figures for the pIC50 (against Interstitial collagenase; against Stromelysin-1; in series [2]) were 7.70, 7.04 and 8.30, respectively.
For `CCCOc1ccc2c(c1)C(=O)N(CC[C@@H](N[C@@H](CC(C)C)C(=O)N[C@@H](Cc1ccccc1)C(=O)NC)C(=O)O)C2=O`, in that order: 10.9 h, 7.82, 6.37 and 8.68.
On to `CC(C)C[C@H](N[C@H](CCN1C(=O)c2cc3ccccc3cc2C1=O)C(=O)O)C(=O)NCCc1ccccc1`, for which the values for the pIC50 (against Interstitial collagenase; on Stromelysin-1; in series [2]) were 6.80, less than 5.00 and 7.46, respectively.
For the molecule `CNC(=O)[C@H](Cc1ccccc1)NC(=O)[C@H](CC(C)C)N[C@H](CCNC(=O)c1ccc2ccccc2c1)C(=O)O`, the half-life in series [1] was more than 100 h. For the same molecule, the pIC50 is 6.31 on Interstitial collagenase, 5.63 against Stromelysin-1 and 7.31 in series [2].
Regarding `CC(C)C[C@H](N[C@H](CCN1C(=O)c2cc3ccccc3cc2C1=O)C(=O)O)C(=O)N1CCCC1c1cccnc1` (stereo in doubt; 76), the pIC50 was 6.79 against Interstitial collagenase, 5.39 at Stromelysin-1 and 7.15 in series [2].
For `CC(C)C[C@H](N[C@H](CCN1C(=O)c2cc3ccccc3cc2C1=O)C(=O)O)C(=O)NCc1nnn(C)n1`, in that order: 6.57, 5.53 and 7.52.
The like results for `CC(C)C[C@H](N[C@H](CCN1C(=O)c2cc3ccccc3cc2C1=O)C(=O)O)C(=O)NCc1cccnc1` were, in that order, 6.86, 6.51 and 7.44.
Turning to `CNC(=O)[C@H](Cc1ccccc1)NC(=O)[C@H](CC(C)C)N[C@H](CCN1C(=O)c2cc3ccccc3c(OC)c2C1=O)C(=O)O`, the half-life in series [1] is 87 h. For the same molecule, the pIC50 against Interstitial collagenase was 7.27; against Stromelysin-1 it was 5.86; in series [2], 8.13.
In the case of `CC(C)C[C@H](N[C@H](CCN1C(=O)c2cc3ccccc3cc2C1=O)C(=O)O)C(=O)NCc1ccc(S(N)(=O)=O)cc1`, the pIC50 was 7.15 at Interstitial collagenase, 6.53 at Stromelysin-1 and 8.17 in series [2].
Consider `CNC(=O)[C@H](C)NC(=O)[C@H](CC(C)C)N[C@H](CCN1C(=O)c2cc3ccccc3cc2C1=O)C(=O)O`, for which the pIC50 against Interstitial collagenase is 7.07; against Stromelysin-1, 5.25; in series [2] it was 7.16.
In the case of `CNC(=O)[C@H](Cc1ccc(O)cc1)NC(=O)[C@H](CC(C)C)N[C@H](CCN1C(=O)c2cc3ccccc3cc2C1=O)C(=O)O`, the pIC50 at Interstitial collagenase was 7.54; against Stromelysin-1 it was 7.14; in series [2] it was 8.42.
The like results for `CC(C)C[C@H](N[C@H](CCN1C(=O)c2cc3ccccc3cc2C1=O)C(=O)O)C(=O)NCc1cccc(F)c1` were, in that order, 7.39, 5.83 and 7.82.
In series [1], `CNC(=O)[C@H](CC(C)C)NC(=O)[C@H](CC(C)C)N[C@H](CCN1C(=O)c2cc3ccccc3cc2C1=O)C(=O)O` gave a half-life of 27 h. Further, the pIC50 was 7.31 at Interstitial collagenase, 5.89 at Stromelysin-1 and 7.96 in series [2].
For `CNC(=O)[C@H](Cc1ccccc1)NC(=O)[C@H](CC(C)C)N[C@H](CCN1C(=O)c2cc3c(cc2C1=O)OCO3)C(=O)O`, the half-life in series [1] was 15.5 h. The pIC50 at Interstitial collagenase is 7.92; in series [2] it was 8.30.
